Measured values reported in ChEMBL document CHEMBL1140877, “Synthesis and evaluation of Hsp90 inhibitors that contain the 1,4-naphthoquinone scaffold” (Bioorg Med Chem, 2009).

Assays:
Heat shock protein HSP90 [1] = molecular target: T1, Heat shock protein HSP90 (Homo sapiens, UniProt P07900+P08238); experiment: Inhibition of Hsp90 in human SKBR3 cells assessed as down-regulation of Her2 protein by ELISA; format: cell-based; conditions: sk-br-3
In short: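 SKBr3 cells seeded 3000/well, attached overnight, dosed at varying concentrations for 24 hr. Cells washed with ice-cold PBS/1% Tween, fixed and permeabilised in -20 °C methanol (4 °C, 10 min), blocked in 5% BSA/PBST 1 hr, probed with rabbit anti-Her2 (1:500, 4 °C overnight), then HRP anti-rabbit IgG (1:1000, 2 hr rt); chemiluminescence read. Mean ± SEM, three experiments in triplicate.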

MCF7 = experiment: Antiproliferative activity against ERalpha positive human MCF7 cells after 72 hrs by MTS/PMS assay; format: functional, cell-based; conditions: MCF7, 72 h
In short: (§1)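 MCF-7 and SKBr3 cells grown in 1:1 DMEM:Ham's F-12 with non-essential amino acids, 2 mM L-glutamine, penicillin/streptomycin, 10% FBS. Seeded 2000 cells/well, attached overnight, then exposed to varying concentrations in DMSO (1% final) for 72 hr at 37 °C, 5% CO2. Viable cells read by MTS/PMS; 1% DMSO wells set as 100% proliferation. Mean ± SEM, three experiments in triplicate.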

[2] = Inhibition of Hsp90-dependent renaturation of firefly luciferase in rabbit reticulocyte lysate at 25 ug/mL; design: species or system Oryctolagus cuniculus
SK-BR-3 = experiment: Antiproliferative activity against ERalpha negative/Her2 over expressing human SKBR3 cells after 72 hrs by MTS/PMS assay; format: functional, cell-based; conditions: SK-BR-3, 72 h; in short: as §1
Heat shock protein HSP90 [3] = molecular target: T1, Heat shock protein HSP90; experiment: Inhibition of Hsp90 in human MCF7 cells assessed as degradation of Raf1 protein by Western blot analysis; format: cell-based
In short: (§2)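 MCF-7 cells seeded at 1×10^6 per dish, attached overnight, treated at varying concentrations for 24 h (37 °C, 5% CO2), then harvested and immunoblotted for client proteins (Her2, Raf-1, Akt) with actin as non-client reference; GA (500 nM) and DMSO as controls.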

Heat shock protein HSP90 [4] = molecular target: T1, Heat shock protein HSP90; experiment: Inhibition of Hsp90 in human MCF7 cells assessed as degradation of Her2 protein by Western blot analysis; format: cell-based; in short: as §2
Heat shock protein HSP90 [5] = molecular target: T1, Heat shock protein HSP90; experiment: Inhibition of Hsp90 in human MCF7 cells assessed as degradation of Akt protein by Western blot analysis; format: cell-based; in short: as §2

Row | IC50 (Heat shock protein HSP90 [1]) | IC50 (MCF7) | IC50 [2] | IC50 (SK-BR-3) | Activity (Heat shock protein HSP90 [3]) | Activity (Heat shock protein HSP90 [4]) | Activity (Heat shock protein HSP90 [5]) | SMILES
1 | 3 µM | 3.3 µM |  |  |  |  |  | COc1ccc(C2=C(NC(=O)c3ccc(Cl)cc3)C(=O)c3ccccc3C2=O)cc1
2 | 3.3 µM | 0.21 µM | 0.25 µM | 0.82 µM |  |  |  | CC(=O)C1=C(c2ccccc2)C(=O)c2ccccc2C1=O
3 | 2 µM | 1.3 µM |  | 2.5 µM |  |  |  | CC(=O)NC1=C(c2cccc(Cl)c2)C(=O)c2ccccc2C1=O
4 | 4.8 µM | 2.7 µM |  | 3.9 µM |  |  |  | COc1cccc(C2=C(NC(C)=O)C(=O)c3ccccc3C2=O)c1
5 | 9.9 µM | 2.2 µM |  | 5.8 µM |  |  |  | COc1ccc(C2=C(NC(=O)c3cccc4ccccc34)C(=O)c3ccccc3C2=O)cc1
6 | > 100 µM | 23 µM |  | > 100 µM |  |  |  | O=C(NC1=C(c2ccc(Oc3ccccc3)cc2)C(=O)c2ccccc2C1=O)c1ccccc1
7 | 6.6 µM | 1.7 µM | 5 µM | 0.6 µM |  |  |  | CC(=O)NC1=C(Cl)C(=O)c2ccccc2C1=O
8 | 2 µM | 2.2 µM |  | 5.5 µM | Dose-dependent effect | Dose-dependent effect | Dose-dependent effect | COc1ccc(C2=C(NC(=O)c3ccccc3Cl)C(=O)c3ccccc3C2=O)cc1
9 | 1.2 µM | 0.83 µM | 0.02 µM | 0.87 µM |  |  |  | O=C1c2ccccc2C(=O)c2c1nc1ccccn21
10 | 2.4 µM | 1.5 µM | 24 µM | 6.4 µM |  |  |  | COc1ccc(C(=O)NC2=C(c3ccc(OC)cc3)C(=O)c3ccccc3C2=O)cc1
11 | 44.2 µM | 1.8 µM |  | 6.4 µM |  |  |  | COc1ccc(C2=C(NC(=O)c3cccc(OC)c3)C(=O)c3ccccc3C2=O)cc1
12 | 6.3 µM | 4.8 µM |  | 12.7 µM |  |  |  | O=C(NC1=C(c2cccc(Cl)c2)C(=O)c2ccccc2C1=O)c1ccccc1
13 | 1.7 µM | 3 µM | 1.6 µM |  | Dose-dependent effect | Dose-dependent effect | Dose-dependent effect | COc1cccc(-c2cc(C(=O)NC3=C(Cl)C(=O)c4ccccc4C3=O)ccc2OC)c1
14 | 1.2 µM | 19 µM | 0.38 µM | 2.9 µM |  |  |  | CC(=O)NC1=C(N2CCOCC2)C(=O)c2nonc2C1=O
15 | 2.2 µM |  |  | 2.7 µM |  |  |  | COc1ccc(C2=C(NC(C)=O)C(=O)c3ccccc3C2=O)cc1
16 | 13.3 µM | 2.4 µM |  | 6.8 µM |  |  |  | CC(=O)NC1=C(c2ccc3oc4ccccc4c3c2)C(=O)c2ccccc2C1=O
17 | 2.5 µM | 1.9 µM | 1.4 µM | 4.8 µM |  |  |  | COc1ccc(C2=C(NC(=O)C3CCCCC3)C(=O)c3ccccc3C2=O)cc1

Row | IC50 (Heat shock protein HSP90 [1]) | IC50 (MCF7) | IC50 [2] | IC50 (SK-BR-3) | Activity (Heat shock protein HSP90 [3]) | Activity (Heat shock protein HSP90 [4]) | Activity (Heat shock protein HSP90 [5]) | SMILES
18 | 5.8 µM | 2.1 µM |  | 7.9 µM |  |  |  | COc1ccc(C2=C(NC(=O)c3ccccc3OC)C(=O)c3ccccc3C2=O)cc1
19 | 2.5 µM | 2.2 µM | 1.6 µM | 1.7 µM |  |  |  | COc1ccccc1C1=C(NC(C)=O)C(=O)c2ccccc2C1=O
20 | 3 µM | 2.2 µM | 39 µM | 1.9 µM |  |  |  | COc1ccccc1C1=C(NC(=O)c2ccccc2)C(=O)c2ccccc2C1=O
21 | > 100 µM | > 100 µM | 86 µM | > 100 µM |  |  |  | COc1ccc(C2=C(NC(=O)c3ccc(OC)c(-c4cccc(OC)c4)c3)C(=O)c3ccccc3C2=O)cc1
22 | > 100 µM | 6.8 µM |  | > 100 µM |  |  |  | COc1ccc(C2=C(NC(=O)c3ccc4ccccc4c3)C(=O)c3ccccc3C2=O)cc1
23 | 2.7 µM | 1.4 µM |  |  |  |  |  | COc1cccc(C2=C(NC(=O)c3ccccc3)C(=O)c3ccccc3C2=O)c1
24 | 5.3 µM | 1.4 µM | 0.2 µM | 1.8 µM | Dose-dependent effect | Dose-dependent effect | Dose-dependent effect | CC(=O)NC1=C(c2ccc(Cl)cc2)C(=O)c2ccccc2C1=O
25 | 2.8 µM | 1.4 µM |  | 4 µM |  |  |  | COc1ccc(C2=C(NC(=O)c3ccccc3)C(=O)c3ccccc3C2=O)cc1
26 | 3.2 µM | 1.6 µM |  | 1.5 µM |  |  |  | CC(=O)NC1=C(c2ccccc2)C(=O)c2ccccc2C1=O
27 | 2.3 µM | 3 µM |  | 3.6 µM |  |  |  | CC(=O)NC1=C(c2ccccc2Cl)C(=O)c2ccccc2C1=O
28 | 24.6 µM | 2.5 µM |  | 12.1 µM |  |  |  | CC(=O)NC1=C(c2ccc(Oc3ccccc3)cc2)C(=O)c2ccccc2C1=O
29 | 12.9 µM | 3.4 µM |  | 9.5 µM |  |  |  | COc1ccc(C2=C(NC(=O)c3cccc(Cl)c3)C(=O)c3ccccc3C2=O)cc1
30 | > 100 µM | 6 µM |  | > 100 µM |  |  |  | O=C(NC1=C(c2ccc3oc4ccccc4c3c2)C(=O)c2ccccc2C1=O)c1ccccc1
31 | 1.8 µM | 2.6 µM | 1.4 µM | 8.5 µM |  |  |  | O=C(NC1=C(c2ccc(Cl)cc2)C(=O)c2ccccc2C1=O)c1ccccc1
32 | 1.8 µM |  |  | 4 µM |  |  |  | O=C(NC1=C(c2ccccc2Cl)C(=O)c2ccccc2C1=O)c1ccccc1
33 | 30.1 µM | 1.8 µM |  | 2.1 µM |  |  |  | O=C(NC1=C(Cl)C(=O)c2ccccc2C1=O)c1ccccc1
34 | 3.8 µM | 2.1 µM |  | 6.8 µM |  |  |  | O=C(NC1=C(c2ccccc2)C(=O)c2ccccc2C1=O)c1ccccc1
